Assay results taken from article PMC10433466 (ACS Omega, 2023).
Converted amounts (≈) assume the structure as drawn. “And” between values parts separate entries of the source, which are not always exact repeats. Equal entries are not always repeated. Values belong to the compound of their own block, whether it stands above or below them.

Experiments:
P. aeruginosa PA108590 [1] = assay: Checkerboard assay with BLs; type: cell-based
P. aeruginosa PA86052 [2] = assay: Checkerboard assay with BLs; type: cell-based
P. aeruginosa PA107092 = assay: Checkerboard assay with BLs; type: cell-based
P. aeruginosa PA109084 = assay: Checkerboard assay with BLs; type: cell-based
P. aeruginosa PA88949 = assay: Checkerboard assay with BLs; type: cell-based
P. aeruginosa PAO1 [3] = assay: Checkerboard RIF potentiation in CAMHB and Mg2+-supplemented CAMHB; type: cell-based; conditions: RIF alone
How it was run: (§1)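 Checkerboard in CAMHB: the antibiotic or BL/BLI was twofold serially diluted on one axis and the adjuvant on the other. The inoculum was prepared as for MIC (0.5 McFarland, 1:50, about 5 × 10^5 cfu/mL) and plates ran at 37 °C overnight, with turbidity read at 595 nm. Each FIC is combination MIC over single-agent MIC, and FICI is their sum: ≤0.5 synergy, 0.5–4 additive, >4 antagonism. Runs were done at least twice.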

A. baumannii ATCC 17978 = assay: Antimicrobial susceptibility assay; type: cell-based; conditions: Acinetobacter baumannii, ATCC17978, read-out: minimum inhibitory concentration (MIC)
How it was run: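 CLSI broth microdilution. Overnight culture adjusted in saline to 0.5 McFarland, then diluted 1:50 in cation-adjusted Mueller Hinton broth to about 5 × 10^5 cfu/mL final. Test compound twofold serially diluted in the same broth, mixed with an equal volume of inoculum, incubated at 37 °C overnight. MIC is the lowest concentration without visible turbidity (595 nm). Run at least twice; repeated if outside twofold agreement.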

E. coli ATCC 25922 = assay: Antimicrobial susceptibility assay; type: cell-based; conditions: Escherichia coli, ATCC25922, read-out: minimum inhibitory concentration (MIC)
How it was run: (§2)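 Broth microdilution following CLSI guidance. An overnight culture was adjusted in saline to 0.5 McFarland, diluted 1:50 in CAMHB and inoculated at about 5 × 10^5 cfu/mL final. Agents were twofold serially diluted in CAMHB, mixed with equal volumes of inoculum and held at 37 °C overnight. MIC was the lowest concentration without visible turbidity, read at 595 nm. Runs were done at least twice and repeated if outside twofold agreement.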

P. aeruginosa PAO1 [4] = assay: Antimicrobial susceptibility assay; type: cell-based; conditions: Pseudomonas aeruginosa, PAO1, read-out: minimum inhibitory concentration (MIC)
How it was run: as §2

P. aeruginosa PAO1 [5] = conditions: cited from earlier work
P. aeruginosa PA108590 [6] = assay: Potentiation of BL/BLI; type: cell-based
How it was run: as §1

P. aeruginosa PAO1 [7] = assay: Outer membrane permeabilization assay; type: cell-based; conditions: NPN 10 μM
How it was run: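 PAO1 suspension (OD600 0.4–0.6) was incubated with NPN (10 μM final) in 5 mM HEPES, 5 mM glucose and 5 μM CCCP for 30 min at room temperature in the dark. Test compound was then added at varying concentrations, and fluorescence (ex 350 / em 420 nm) was recorded every 30 s.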

P. aeruginosa PA86052 [8] = assay: Potentiation of BL/BLI; type: cell-based
How it was run: as §1

P. aeruginosa PAO1 [9] = assay: Checkerboard assay, antibiotic potentiation; type: cell-based; conditions: PMBN (7 μM) vs 2c 8 μg/mL (2 μM)
How it was run: as §1

[10] = ATM/AVI in the presence of 8 μg/mL compound 3 (3.5 μM) or PMBN (7 μM)
[11] = ATM/AVI with 8 μg/mL compound 3 (3.5 μM) or PMBN (7 μM)
[12] = CAZ/AVI in the presence of 8 μg/mL compound 3 (3.5 μM) or PMBN (7 μM)
[13] = CAZ/AVI with 8 μg/mL compound 3 (3.5 μM) or PMBN (7 μM)
[14] = CTZ/TAZ in the presence of 8 μg/mL compound 3 (3.5 μM) or PMBN (7 μM)
[15] = CTZ/TAZ with 8 μg/mL compound 3 (3.5 μM) or PMBN (7 μM)
[16] = IMI/REL in the presence of 8 μg/mL compound 3 (3.5 μM) or PMBN (7 μM)
[17] = IMI/REL with 8 μg/mL compound 3 (3.5 μM) or PMBN (7 μM)
[18] = MER/VAB in the presence of 8 μg/mL compound 3 (3.5 μM) or PMBN (7 μM)
[19] = MER/VAB with 8 μg/mL compound 3 (3.5 μM) or PMBN (7 μM)

Compound: C[C@H]1[C@H](NC(=O)/C(=N\OC(C)(C)C(=O)O)c2csc(N)n2)C(=O)N1S(=O)(=O)O [ATM, aztreonam]
MICBL (P. aeruginosa PA108590 [1]; ATM alone): 32 µg/mL
MICBL (P. aeruginosa PA86052 [2]; ATM alone): 32 µg/mL

Compound: Cn1c(N)c(NC(=O)NCCN)c[n+]1CC1=C(C(=O)O)N2C(=O)[C@@H](NC(=O)/C(=N\OC(C)(C)C(=O)[O-])c3nsc(N)n3)[C@H]2SC1 [CTZ, ceftolozane]
MICBL (P. aeruginosa PA109084; CTZ alone): 8 µg/mL and 4 µg/mL
MICBL (P. aeruginosa PA107092; CTZ alone): 4 µg/mL
MICBL (P. aeruginosa PA108590 [1]; CTZ alone): 8 µg/mL and 4 µg/mL
MICBL (P. aeruginosa PA88949; CTZ alone): 4 µg/mL
MICBL (P. aeruginosa PA86052 [2]; CTZ alone): 8 µg/mL and 4 µg/mL

Compound: C[C@@H](O)[C@H]1C(=O)N2C(C(=O)O)=C(S[C@@H]3CN[C@H](C(=O)N(C)C)C3)[C@H](C)[C@H]12 [MER, meropenem]
MICBL (P. aeruginosa PA109084; MER alone): 16 µg/mL
MICBL (P. aeruginosa PA107092; MER alone): 32 µg/mL and 64 µg/mL
MICBL (P. aeruginosa PA108590 [1]; MER alone): 4 µg/mL and 8 µg/mL
MICBL (P. aeruginosa PA88949; MER alone): 16 µg/mL and 32 µg/mL
MICBL (P. aeruginosa PA86052 [2]; MER alone): 16 µg/mL

Compound: NC[C@H]1O[C@H](O[C@H]2[C@H](O)[C@@H](O[C@H]3O[C@H](CO)[C@@H](O)[C@H](N)[C@H]3O)[C@H](N)C[C@@H]2N)[C@H](N)C[C@@H]1O [TOB, tobramycin]
MIC (A. baumannii ATCC 17978): 0.5 µg/mL (≈ 1.07 µM)
MIC (E. coli ATCC 25922): 2 µg/mL (≈ 4.28 µM)
MIC (P. aeruginosa PAO1 [4]): 0.5 µg/mL (≈ 1.07 µM)
synergy with NOV, RIF, MIN, LEV, CAZ (P. aeruginosa PAO1 [5]): did not synergize

More lines, main results first:

MICBL (P. aeruginosa PA107092; CAZ alone): 128 µg/mL
MICBL (P. aeruginosa PA108590 [1]; CAZ alone): 64 µg/mL
MICBL (P. aeruginosa PA86052 [2]; CAZ alone): 64 µg/mL
Compound: CC(C)(O/N=C(\C(=O)N[C@@H]1C(=O)N2C(C(=O)[O-])=C(C[n+]3ccccc3)CS[C@H]12)c1csc(N)n1)C(=O)O [CAZ, ceftazidime]

MICBL (P. aeruginosa PA109084; IMI alone): 16 µg/mL
MICBL (P. aeruginosa PA107092; IMI alone): 32 µg/mL
MICBL (P. aeruginosa PA108590 [1]; IMI alone): 32 µg/mL
MICBL (P. aeruginosa PA88949; IMI alone): 64 µg/mL
MICBL (P. aeruginosa PA86052 [2]; IMI alone): 64 µg/mL and 32 µg/mL
Compound: C[C@@H](O)[C@H]1C(=O)N2C(C(=O)O)=C(SCCN=CN)C[C@H]12 [IMI, imipenem]

MICRIF (P. aeruginosa PAO1 [3]; CAMHB): 32 µg/mL
MICRIF (P. aeruginosa PAO1 [3]; CAMHB with 20 mM Mg2+): 32 µg/mL
Compound: CO[C@H]1/C=C/O[C@@]2(C)Oc3c(C)c(O)c4c(O)c(c(/C=N/N5CCN(C)CC5)c(O)c4c3C2=O)NC(=O)/C(C)=C\C=C\[C@H](C)[C@H](O)[C@@H](C)[C@@H](O)[C@@H](C)[C@H](OC(C)=O)[C@@H]1C [RIF, rifampicin]

MICBL/BLI [MIC with 3 or PMBN] (P. aeruginosa PA108590 [6]; [10]): 2 µg/mL
MICBL/BLI [MIC with 3 or PMBN] (P. aeruginosa PA108590 [6]; [12]): 4 µg/mL
MICBL/BLI [MIC with 3 or PMBN] (P. aeruginosa PA108590 [6]; [14]): 2 µg/mL
MICBL/BLI [MIC with 3 or PMBN] (P. aeruginosa PA108590 [6]; [16]): 1 µg/mL
MICBL/BLI [MIC with 3 or PMBN] (P. aeruginosa PA108590 [6]; [18]): 4 [4] μg/mL
NPN fluorescence (OM permeabilization) (P. aeruginosa PAO1 [7]): increased fluorescence
MICBL/BLI [MIC with 3 or PMBN] (P. aeruginosa PA86052 [8]; [10]): 0.0625 µg/mL
MICBL/BLI [MIC with 3 or PMBN] (P. aeruginosa PA86052 [8]; [12]): 0.25 µg/mL
MICBL/BLI [MIC with 3 or PMBN] (P. aeruginosa PA86052 [8]; [14]): 0.0625 µg/mL
MICBL/BLI [MIC with 3 or PMBN] (P. aeruginosa PA86052 [8]; [16]): 0.125 µg/mL
MICBL/BLI [MIC with 3 or PMBN] (P. aeruginosa PA86052 [8]; [18]): 0.0312 µg/mL
Compound: polymyxin B nonapeptide [PMBN]
fold potentiation (P. aeruginosa PA108590 [6]; [11]): 16 fold
fold potentiation (P. aeruginosa PA108590 [6]; [13]): 32 fold
fold potentiation (P. aeruginosa PA108590 [6]; [15]): 2 fold
fold potentiation (P. aeruginosa PA108590 [6]; [17]): 32 fold
fold potentiation (P. aeruginosa PA108590 [6]; [19]): 1 fold
fold potentiation (P. aeruginosa PA86052 [8]; [11]): 1024 fold
fold potentiation (P. aeruginosa PA86052 [8]; [13]): 512 fold
fold potentiation (P. aeruginosa PA86052 [8]; [15]): 128 fold
fold potentiation (P. aeruginosa PA86052 [8]; [17]): 512 fold
fold potentiation (P. aeruginosa PA86052 [8]; [19]): 512 fold
MIN potentiation relative to trimer 2c (P. aeruginosa PAO1 [9]): 4 fold
